Measurements pooled from the literature.
Lines come from different studies, so protocols differ.
Target: Serine/threonine-protein kinase 26 (STK26, Homo sapiens, UniProt Q9P289)

CC#CC(=O)N1CCC[C@H]1c1nc(-c2ccc(C(=O)Nc3ccccn3)cc2)c2c(N)nccn12  inhibition (enzyme activity, inhibitor; 1 µM): 0%
CCCCC(=O)Nc1ccc(-c2ccc3ncn(CCC)c(=O)c3c2)cn1  remaining binding (binding, competition with immobilised ligand; 0.5 µM): 100%
CO[C@@H]1[C@H](N(C)C(=O)c2ccccc2)C[C@H]2O[C@]1(C)n1c3ccccc3c3c4c(c5c6ccccc6n2c5c31)C(=O)NC4  inhibition (enzyme activity, inhibitor; 1 µM): 47%
Cc1cc(O)c(-c2ccc([C@@H](C)CN(C)C)cc2)c2c1[nH]c(=O)c1sccc12  inhibition (enzyme activity, inhibitor; 0.1 µM): 19.3%
CN1CCN(C(=O)c2ccc(NC(=O)Nc3ccc(N(C)c4ccnc(Nc5ccc(CS(C)(=O)=O)cc5)n4)cc3)cc2)CC1  remaining binding (binding, competition with immobilised ligand; 1 µM): 11%
CC(C)S(=O)(=O)c1ccc2nccc(Nc3ccc4sc(C5CCCC5)nc4c3)c2c1  activity vs control (enzyme activity, inhibitor; 1 µM): 84%
COc1ccc2[nH]c3c4[nH]c5ccc(OC)cc5c4c4c(c3c2c1)C(=O)NC4=O  remaining binding (binding, competition with immobilised ligand; 1 µM): 85%
C1=C/COCc2cc(ccc2OCCN2CCCC2)Nc2nccc(n2)-c2cccc(c2)COC/1  remaining binding (binding; 0.1 µM): 74%
